From ChEMBL document CHEMBL1135602 (J Med Chem, 2002)
Calls of active or inactive are those of the source. The rule behind the calls is not given here.

test system: BC; assay: Cytotoxicity against human breast cancer cells.; assay type: functional, cell-based; settings: not given

Compound	IC50 [nM]
CCCCCCc1nc(N)nc(N)c1-c1ccccc1	268000
Nc1nc(N)c(-c2ccccc2)c(CCCc2ccccc2)n1	> 500000
COc1ccc(CCCc2nc(N)nc(N)c2-c2cccc(Cl)c2)cc1	> 500000
Nc1nc(N)c(-c2cccc(Cl)c2)c(CCOCCCOc2ccccc2)n1	6100

molecular target: Bifunctional dihydrofolate reductase-thymidylate synthase (Plasmodium falciparum K1) (UniProt P13922); assay: Inhibition of Plasmodium falciparum wild-type dihydrofolate reductase (DHFR) relative to Pyrimethamine.; settings: not given
Sequence (P13922 whole entry, looked up): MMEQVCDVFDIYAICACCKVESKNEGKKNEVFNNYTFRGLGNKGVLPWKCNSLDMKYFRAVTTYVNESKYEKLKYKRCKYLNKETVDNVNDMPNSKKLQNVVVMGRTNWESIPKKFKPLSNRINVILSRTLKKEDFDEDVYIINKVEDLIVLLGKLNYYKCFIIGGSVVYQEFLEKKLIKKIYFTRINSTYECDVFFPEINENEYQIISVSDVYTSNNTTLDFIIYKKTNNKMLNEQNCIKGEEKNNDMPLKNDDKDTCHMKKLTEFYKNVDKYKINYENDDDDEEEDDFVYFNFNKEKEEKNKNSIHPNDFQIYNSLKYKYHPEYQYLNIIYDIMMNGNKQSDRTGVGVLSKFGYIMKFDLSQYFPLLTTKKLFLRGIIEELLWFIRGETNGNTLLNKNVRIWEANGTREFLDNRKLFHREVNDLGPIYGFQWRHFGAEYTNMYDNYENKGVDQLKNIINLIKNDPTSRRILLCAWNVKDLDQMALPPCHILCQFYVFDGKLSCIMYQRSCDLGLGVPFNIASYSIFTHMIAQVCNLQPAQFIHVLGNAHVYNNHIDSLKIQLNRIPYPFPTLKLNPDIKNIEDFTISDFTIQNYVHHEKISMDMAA

Compound	Relative activity
CCCCCCc1nc(N)nc(N)c1-c1ccccc1	0.5
Nc1nc(N)c(-c2ccccc2)c(CCCc2ccccc2)n1	0.9
COc1ccc(CCCc2nc(N)nc(N)c2-c2cccc(Cl)c2)cc1	3.7
Nc1nc(N)c(-c2cccc(Cl)c2)c(CCOCCCOc2ccccc2)n1	0.7

molecular target: Bifunctional dihydrofolate reductase-thymidylate synthase (Plasmodium falciparum K1) (UniProt P13922); assay: (§1) Inhibition of the wild-type dihydrofolate reductase (DHFR) relative to Pyr.; settings: not given
How it was run: (§2)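 Assayed at 25 °C in 50 mM TES pH 7.0, 75 mM β-mercaptoethanol, 1 mg/mL BSA, with 100 µM H2folate and 100 µM NADPH. A340 was followed. Ki was derived from IC50 = Ki(1+[S]/Km), assuming competitive inhibition.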

Compound	Relative activity
CCc1nc(N)nc(N)c1-c1ccc(Br)cc1	0.5

molecular target: Bifunctional dihydrofolate reductase-thymidylate synthase (Plasmodium falciparum K1) (UniProt P13922); assay: as §1; settings: not given; how it was run: as §2

Compound	Relative activity
CCc1nc(N)nc(N)c1-c1ccc(Br)cc1	1.1

molecular target: T1, Dihydrofolate reductase (Homo sapiens) (UniProt P00374); assay: Cytotoxicity by selective inhibition against human dihydrofolate reductase (DHFR);NA is no inhibition; settings: not given
T1 sequence (whole entry): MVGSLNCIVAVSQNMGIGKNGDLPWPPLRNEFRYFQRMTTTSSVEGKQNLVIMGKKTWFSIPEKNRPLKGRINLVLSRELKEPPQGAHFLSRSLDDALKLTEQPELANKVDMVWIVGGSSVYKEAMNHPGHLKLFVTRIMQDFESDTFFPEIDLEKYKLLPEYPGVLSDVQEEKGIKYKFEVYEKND

Compound	NI
Nc1nc(N)c(-c2ccccc2)c(CCCc2ccccc2)n1	inactive

molecular target: Bifunctional dihydrofolate reductase-thymidylate synthase (Plasmodium falciparum K1, UniProt P13922); assay: Inhibition of the C59R+S108N mutant of dihydrofolate reductase (DHFR); settings: not given
How it was run: (§3)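 Assay at 25 °C: 50 mM TES pH 7.0, 75 mM β-mercaptoethanol, 1 mg/mL BSA, 100 µM H2folate and 100 µM NADPH. NADPH oxidation followed at 340 nm. Ki derived from IC50 as Ki(1+[S]/Km), assuming competitive inhibition.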

Chain of Bifunctional dihydrofolate reductase-thymidylate synthase (Plasmodium falciparum K1, UniProt P13922) (P13922 whole entry): as the sequence (P13922 whole entry, looked up) above

Compound	Ki [nM]
COc1cc(Cc2cnc(N)nc2N)ccc1OCc1cc(OC)c(OC)c(OC)c1	8.7
CCCCCCc1nc(N)nc(N)c1-c1ccccc1	0.7
CCc1nc(N)nc(N)c1-c1ccc(Br)cc1	44.3
Nc1nc(N)c(-c2ccccc2)c(CCCc2ccccc2)n1	2.4
COc1ccc(CCCc2nc(N)nc(N)c2-c2cccc(Cl)c2)cc1	6
Nc1nc(N)c(-c2cccc(Cl)c2)c(CCOCCCOc2ccccc2)n1	1.9

molecular target: Bifunctional dihydrofolate reductase-thymidylate synthase (Plasmodium falciparum K1, UniProt P13922, S108N); assay: Inhibition of the S108N mutant of dihydrofolate reductase (DHFR); settings: not given; how it was run: as §3
Sequence (P13922 whole entry, looked up, stated change not applied): as the sequence (P13922 whole entry, looked up) above

Compound	Ki [nM]
COc1cc(Cc2cnc(N)nc2N)ccc1OCc1cc(OC)c(OC)c(OC)c1	6.2
CCCCCCc1nc(N)nc(N)c1-c1ccccc1	1.2
CCc1nc(N)nc(N)c1-c1ccc(Br)cc1	31.5
Nc1nc(N)c(-c2ccccc2)c(CCCc2ccccc2)n1	0.9
COc1ccc(CCCc2nc(N)nc(N)c2-c2cccc(Cl)c2)cc1	4
Nc1nc(N)c(-c2cccc(Cl)c2)c(CCOCCCOc2ccccc2)n1	1.8

molecular target: Bifunctional dihydrofolate reductase-thymidylate synthase (Plasmodium falciparum K1) (UniProt P13922); assay: Inhibition of the C59R+S108N mutant of dihydrofolate reductase (DHFR) relative to Pyr.; settings: not given; how it was run: as §2

Compound	Relative activity
CCc1nc(N)nc(N)c1-c1ccc(Br)cc1	0.8

molecular target: T2, Dihydrofolate reductase (Homo sapiens, UniProt P00374); assay: Cytotoxicity by selective inhibition against human dihydrofolate reductase (DHFR).; settings: not given
T2 sequence (P00374 whole entry): T1 sequence (whole entry)

Compound	Ki [nM]
CCCCCCc1nc(N)nc(N)c1-c1ccccc1	15000
COc1ccc(CCCc2nc(N)nc(N)c2-c2cccc(Cl)c2)cc1	> 5000

test system: KB; assay: Cytotoxicity against human epidermoid carcinoma KB cell.; assay type: functional, cell-based; settings: not given

Compound	IC50 [nM]
CCCCCCc1nc(N)nc(N)c1-c1ccccc1	113000
Nc1nc(N)c(-c2ccccc2)c(CCCc2ccccc2)n1	> 500000
COc1ccc(CCCc2nc(N)nc(N)c2-c2cccc(Cl)c2)cc1	15000
Nc1nc(N)c(-c2cccc(Cl)c2)c(CCOCCCOc2ccccc2)n1	8100

test system: Plasmodium falciparum; assay: Relative antiplasmodial activity (IC50) compared to Pyr against Plasmodium falciparum K1CB1 DHFR double-mutant (C59R/S108N); assay type: functional; settings: not given

Compound	Relative activity
CCc1nc(N)nc(N)c1-c1ccc(Br)cc1	0.8

test system: Plasmodium falciparum; assay: Relative antiplasmodial activity (IC50) compared to Tmp against Plasmodium falciparum K1CB1 DHFR double-mutant (C59R/S108N); assay type: functional; settings: not given

Compound	Relative activity
COc1cc(Cc2cnc(N)nc2N)ccc1OCc1cc(OC)c(OC)c(OC)c1	0.2

test system: Plasmodium falciparum; assay: In vitro relative antiplasmodial activity (IC50) compared to Pyr against Plasmodium falciparum TM4/8.2 wild-type; assay type: functional; settings: not given

Compound	Relative activity
CCc1nc(N)nc(N)c1-c1ccc(Br)cc1	0.6

test system: Plasmodium falciparum; assay: In vitro relative antiplasmodial activity (IC50) compared to Tmp against Plasmodium falciparum TM4/8.2 wild-type; assay type: functional; settings: not given

Compound	Relative activity
COc1cc(Cc2cnc(N)nc2N)ccc1OCc1cc(OC)c(OC)c(OC)c1	0.04

test system: Plasmodium falciparum; assay: In vitro antiplasmodial activity (IC50) against Plasmodium falciparum wtTM4/8.2; assay type: functional, organism-based; settings: not given

Compound	IC50 [nM]
COc1cc(Cc2cnc(N)nc2N)ccc1OCc1cc(OC)c(OC)c(OC)c1	300
CCCCCCc1nc(N)nc(N)c1-c1ccccc1	60
CCc1nc(N)nc(N)c1-c1ccc(Br)cc1	50
Nc1nc(N)c(-c2ccccc2)c(CCCc2ccccc2)n1	200
COc1ccc(CCCc2nc(N)nc(N)c2-c2cccc(Cl)c2)cc1	400
Nc1nc(N)c(-c2cccc(Cl)c2)c(CCOCCCOc2ccccc2)n1	400

test system: Vero; assay: (§4) Cytotoxicity by the selective inhibition against African green monkey kidney […] (vero cells).; settings: Chlorocebus sabaeus

Compound	IC50 [nM]
CCCCCCc1nc(N)nc(N)c1-c1ccccc1	55000

test system: Vero; assay: as §4; assay type: functional, cell-based; settings: Chlorocebus sabaeus

Compound	IC50 [nM]
Nc1nc(N)c(-c2ccccc2)c(CCCc2ccccc2)n1	> 50000
COc1ccc(CCCc2nc(N)nc(N)c2-c2cccc(Cl)c2)cc1	3000
Nc1nc(N)c(-c2cccc(Cl)c2)c(CCOCCCOc2ccccc2)n1	15000

test system: Bifunctional dihydrofolate reductase-thymidylate synthase (Plasmodium falciparum K1), P13922 [UNDEFINED MUTATION]; assay: Ratio of Inhibition of the S108N mutant of dihydrofolate reductase (DHFR) to inhibition of wild type dihydrofolate reductase.; settings: not given
Sequence (P13922 whole entry, looked up, stated change not applied): as the sequence (P13922 whole entry, looked up) above

Compound	Ratio
CCCCCCc1nc(N)nc(N)c1-c1ccccc1	4
CCc1nc(N)nc(N)c1-c1ccc(Br)cc1	105
Nc1nc(N)c(-c2ccccc2)c(CCCc2ccccc2)n1	1.8
COc1ccc(CCCc2nc(N)nc(N)c2-c2cccc(Cl)c2)cc1	1.8
Nc1nc(N)c(-c2cccc(Cl)c2)c(CCOCCCOc2ccccc2)n1	4.5

test system: Plasmodium falciparum; assay: IC50 ratio against Plasmodium falciparum K1CB1/TM4; assay type: functional; settings: not given

Compound	Ratio
COc1cc(Cc2cnc(N)nc2N)ccc1OCc1cc(OC)c(OC)c(OC)c1	92.7
CCCCCCc1nc(N)nc(N)c1-c1ccccc1	21.7
CCc1nc(N)nc(N)c1-c1ccc(Br)cc1	500
Nc1nc(N)c(-c2ccccc2)c(CCCc2ccccc2)n1	11.5
COc1ccc(CCCc2nc(N)nc(N)c2-c2cccc(Cl)c2)cc1	6.8
Nc1nc(N)c(-c2cccc(Cl)c2)c(CCOCCCOc2ccccc2)n1	8.3

test system: not listed separately; assay: Safety ratio is cytotoxicity to BC cells/IC50 K1; assay type: toxicity, cell-based; settings: human, BC cells (breast cancer); read-out: Safety ratio
How it was run: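 Safety ratio is the mammalian-cell cytotoxicity IC50 (vero, KB or BC cells) divided by the antiplasmodial IC50 against P. falciparum K1CB1 (C59R+S108N DHFR). Parasites were grown in human erythrocytes (1.5% suspension, 1-2% parasitemia) at 37 °C, 3% CO2, with drug dilutions at 0.1% DMSO final. After 24 h, [3H]hypoxanthine was added for a further 18-24 h. IC50 came from sigmoidal incorporation curves.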

Compound	selectivity ratio
Nc1nc(N)c(-c2cccc(Cl)c2)c(CCOCCCOc2ccccc2)n1	1.8

test system: not listed separately; assay: Safety ratio is cytotoxicity to BC cells/IC50 K1.; assay type: toxicity, cell-based; settings: human, BC cells (breast cancer); read-out: Safety ratio
How it was run: (§5)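 Ratio of the cytotoxicity IC50 (vero, KB or BC cells, Skehan protocol) to the antiplasmodial IC50 against K1CB1 (C59R+S108N DHFR). […] Label was added at 24 h and cultures ran a further 18-24 h. Final DMSO was 0.1%.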

Compound	selectivity ratio
CCCCCCc1nc(N)nc(N)c1-c1ccccc1	206
Nc1nc(N)c(-c2ccccc2)c(CCCc2ccccc2)n1	> 217

test system: not listed separately; assay: Safety ratio is cytotoxicity to KB cells/IC50 K1.; assay type: toxicity, cell-based; settings: human, KB cells (epidermoid carcinoma); read-out: Safety ratio; how it was run: as §5

Compound	selectivity ratio
CCCCCCc1nc(N)nc(N)c1-c1ccccc1	87
Nc1nc(N)c(-c2ccccc2)c(CCCc2ccccc2)n1	> 217
Nc1nc(N)c(-c2cccc(Cl)c2)c(CCOCCCOc2ccccc2)n1	2.5

test system: not listed separately; assay: Safety ratio is cytotoxicity to KB cells/IC50 TM4.; assay type: toxicity, cell-based; settings: human, KB cells (epidermoid carcinoma); read-out: Safety ratio
How it was run: (§6)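 Ratio of the cytotoxicity IC50 (KB or BC cells, Skehan protocol) to the antiplasmodial IC50 against TM4/8.2 (wild-type DHFR). […] Label was added after 24 h and cultures ran a further 18-24 h.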

Compound	selectivity ratio
CCCCCCc1nc(N)nc(N)c1-c1ccccc1	1880
Nc1nc(N)c(-c2ccccc2)c(CCCc2ccccc2)n1	> 2500
Nc1nc(N)c(-c2cccc(Cl)c2)c(CCOCCCOc2ccccc2)n1	20

test system: not listed separately; assay: Safety ratio is cytotoxicity to vero cells/IC50 K1.; assay type: toxicity, cell-based; settings: monkey, read-out: Safety ratio; how it was run: as §5

Compound	selectivity ratio
CCCCCCc1nc(N)nc(N)c1-c1ccccc1	41
Nc1nc(N)c(-c2ccccc2)c(CCCc2ccccc2)n1	> 22
Nc1nc(N)c(-c2cccc(Cl)c2)c(CCOCCCOc2ccccc2)n1	4.5

test system: Plasmodium falciparum; assay: Safety ratio as cytotoxicity in vero cells relative to IC50 TM4; assay type: functional; settings: not given

Compound	Safety ratio
CCCCCCc1nc(N)nc(N)c1-c1ccccc1	857
Nc1nc(N)c(-c2ccccc2)c(CCCc2ccccc2)n1	>250
Nc1nc(N)c(-c2cccc(Cl)c2)c(CCOCCCOc2ccccc2)n1	38

test system: Bifunctional dihydrofolate reductase-thymidylate synthase (Plasmodium falciparum K1), P13922 [UNDEFINED MUTATION]; assay: Ratio of Inhibition of the C59R+S108N mutant of dihydrofolate reductase (DHFR) to inhibition of wild type dihydrofolate reductase.; settings: not given

Compound	Ratio
CCCCCCc1nc(N)nc(N)c1-c1ccccc1	2.3
CCc1nc(N)nc(N)c1-c1ccc(Br)cc1	148
Nc1nc(N)c(-c2ccccc2)c(CCCc2ccccc2)n1	4.8
COc1ccc(CCCc2nc(N)nc(N)c2-c2cccc(Cl)c2)cc1	2.7
Nc1nc(N)c(-c2cccc(Cl)c2)c(CCOCCCOc2ccccc2)n1	4.7

test system: not listed separately; assay: Safety ratio is cytotoxicity to BC cells/IC50 TM4.; assay type: toxicity, cell-based; settings: human, BC cells (breast cancer); read-out: Safety ratio; how it was run: as §6

Compound	selectivity ratio
CCCCCCc1nc(N)nc(N)c1-c1ccccc1	4470
Nc1nc(N)c(-c2ccccc2)c(CCCc2ccccc2)n1	> 2500
Nc1nc(N)c(-c2cccc(Cl)c2)c(CCOCCCOc2ccccc2)n1	15
